Measurements from different studies.
Each line is one published result; the experiments were not run side by side.
LCK: Tyrosine-protein kinase Lck (LCK, Homo sapiens, UniProt P06239)

O=C(O)c1cc(-c2ccc(C3CCNCC3)cc2)c2ccc(-c3ccc(C(F)(F)F)cc3)cc2c1 — remaining binding (LCK; cell-free assay, competition with immobilised ligand; 1 µM): 100%
Cc1cnn2ncc(-c3ccnc(N(C)C)n3)c2c1 — remaining signal (LCK; cell-free assay; 1 µM): 100%
CN(C)C1CCN(CC#Cc2nn(C3CCCC3)c3nc(NCc4ccccc4)ncc23)C1 (stereo not shown) — inhibition (LCK; enzyme activity, inhibitor, FRET; 0.1 µM): 17%
Cc1cn(-c2cc(NC(=O)c3ccc(C)c(Nc4nccc(-c5cccnc5)n4)c3)cc(C(F)(F)F)c2)cn1 — activity vs control (LCK; enzyme activity, inhibitor; 0.5 µM): 22.2%
CSc1cccnc1N1CCN(Cc2nc3ccccc3[nH]2)CC1 — remaining binding (LCK; binding, competition with immobilised ligand; 1 µM): 100%
COc1cc2ncnc(Nc3ccc(Oc4ccccc4)cc3C)c2cc1OC — inhibition (LCK; enzyme activity, inhibitor; 1 µM): 92%
C[C@H](NC(=O)c1cnc2n1[C@](C)(Cc1ccc(C#N)cc1)C(=O)N2c1cc(Cl)c(F)c(Cl)c1)C(=O)NC1(c2ccccn2)CC1 — remaining binding (LCK; cell-free assay, competition with immobilised ligand; 1 µM): 100%
FC(F)(F)Oc1cccc(-c2cnc3ccc(-c4ccncc4)nn23)c1 — activity vs control (LCK; enzyme activity, inhibitor, radiometric; 1 µM): 35%
c1nc2c(Nc3ccc4c(c3)OCCO4)nc(Nc3ccc4c(c3)OCCO4)nc2[nH]1 — activity vs control (LCK; enzyme activity, inhibitor; 10 µM): 2.1%
Cc1ccc(Nc2nccc(N(C)c3ccc4c(C)n(C)nc4c3)n2)cc1S(N)(=O)=O — inhibition (LCK; enzyme activity, inhibitor; 0.3 µM): 59%
CC(C)(C)n1nc(Cc2cccc3ccccc23)c2c(N)ncnc21 — activity vs control (LCK; enzyme activity, inhibitor; 0.5 µM): 80.4%
CSc1nc(C)c(-c2ccnc(Nc3ccc(N4CCOCC4)cc3)c2)[nH]1 — inhibition (LCK; enzyme activity, inhibitor; 10 µM): 15.8%
C=CC(=O)Nc1cc(Nc2nccc(Nc3cc(Cl)c(F)cc3C(C)(C)O)n2)c(OC)cc1N1CC[C@@H](N(C)C)C1 — inhibition (LCK; enzyme activity, inhibitor; 1 µM): 37%
NS(=O)(=O)c1cc(NC(=O)Cc2ccccc2)ccc1Oc1cccc(Cl)c1 — remaining binding (LCK; cell-free assay, competition with immobilised ligand; 1 µM): 70%
CN(C)c1ncc(F)c(-c2cnn3ncccc23)n1 — remaining signal (LCK; cell-free assay; 1 µM): 76%
Cc1cc(NC(=O)c2cccc3cc(-c4cccc5[nH]nc(N)c45)ccc23)ccc1F — activity vs control (LCK; enzyme activity, inhibitor; 0.1 µM): 90%
CNC(=O)c1cc2c(Oc3ccc(NC(=O)C4(C(=O)Nc5ccc(F)cc5)CC4)cc3)ccnc2cc1OC — inhibition (LCK; enzyme activity, inhibitor, radiometric; 1 µM): 99%
CCS(=O)(=O)c1cc2cc(C[C@](O)(CC(C)(C)c3ccc(F)cc3C(N)=O)C(F)(F)F)[nH]c2cn1 — remaining binding (LCK; cell-free assay, competition with immobilised ligand; 1 µM): 100%
CC1CCCN1c1nccc(-c2cnn3ncccc23)n1 (stereo not shown) — remaining signal (LCK; cell-free assay; 1 µM): 100%
C[C@@H]1CN(c2cc(-c3nn(C)c4ccc(OC5(C)CC5)cc34)ncn2)C[C@H](C)O1 — remaining binding (LCK; cell-free assay, competition with immobilised ligand; 1 µM): 94%
CNCc1ccc(-c2cc(-c3nc(-c4ccc(S(=O)(=O)C(C)C)cc4)cnc3N)on2)cc1 — inhibition (LCK; enzyme activity, inhibitor; 0.4 µM): 42%
CNC(=O)Nc1ccc2c(c1)[C@@]1(CC2)OC(=O)N(CC(=O)N(Cc2ccc(F)cc2)[C@@H](C)C(F)(F)F)C1=O — remaining binding (LCK; cell-free assay, competition with immobilised ligand; 1 µM): 86%
Cc1ccc(C(=O)NCc2ccsc2)cc1C#Cc1cn(C(C)C)c2ncnc(N)c12 — activity vs control (Tyrosine-protein kinase Lck, phosphorylated (LCK, Homo sapiens, UniProt P06239); enzyme activity, inhibitor; 1 µM): 2%
CS(=O)(=O)N1CCCC(NC(=O)[C@H](CCC2CCCCC2)NC(=O)c2ccc(CNc3ncnc4c3nnn4-c3ccccc3)cc2)C1 (stereo partly shown) — remaining binding (LCK; cell-free assay, competition with immobilised ligand; 0.1 µM): 100%
CNC(=O)c1ccccc1Nc1cc(Nc2ccc(N3CCOCC3)cc2OC)ncc1C(F)(F)F — inhibition (LCK; enzyme activity, inhibitor; 1 µM): > 50%
